What was measured:
Mus musculus [1] = assay: Neurotoxicity in ddY mouse assessed as motor impairment at 300 mg/kg, po after 1 hr by horizontal rotarod test; assay type: toxicity, organism-based; parameters: dose 300 mg/kg, route oral; conditions: in vivo
[2] = Solubility of the compound at pH 6.8; assay type: physicochemical; conditions: buffer
How it was run: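 Solubility measured in pH 6.8 buffer containing bile acids; compound tested as free base and as HCl salt.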

[3] = Ratio of drug level in brain to blood in rat at 10 mg/kg, po; assay type: ADME, organism-based; parameters: dose 10 mg/kg, route oral
How it was run: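 Rats dosed orally at 10 mg/kg (HCl salt); brain and blood drug concentrations measured and expressed as brain/blood ratio.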

Mus musculus [4] = assay: Neurotoxicity in ddY mouse assessed as elongation of hexobarbital-induced sleep at 0.3 to 3 mg/kg, po after 1 hr; assay type: toxicity, organism-based; parameters: dose 0.3-3 mg/kg, route oral; conditions: in vivo
Mus musculus [5] = assay: Neurotoxicity in ddY mouse assessed as reduction in locomotor activity at 3 to 30 mg/kg, po after 1 hr; assay type: toxicity, organism-based; parameters: dose 3-30 mg/kg, route oral; conditions: in vivo
Rattus norvegicus [6] = assay: Neurotoxicity in Wistar rat assessed as memory impairment at 1 to 30 mg/kg, po after 1 hr by passive avoidance test; assay type: toxicity, organism-based; parameters: dose 1-30 mg/kg, route oral; conditions: in vivo
Mus musculus [7] = assay: Neurotoxicity in ddY mouse assessed as motor impairment at 3 to 30 mg/kg, po after 1 hr by horizontal rotarod test; assay type: toxicity, organism-based; parameters: dose 3-30 mg/kg, route oral; conditions: in vivo
Mus musculus [8] = assay: Neurotoxicity in ddY mouse assessed as motor impairment at 10 to 100 mg/kg, po after 1 hr by horizontal rotarod test; assay type: toxicity, organism-based; parameters: dose 10-100 mg/kg, route oral; conditions: in vivo
Mus musculus [9] = assay: Neurotoxicity in ddY mouse assessed as elongation of hexobarbital-induced sleep at 300 mg/kg, po after 1 hr relative to diazepam; assay type: toxicity, organism-based; parameters: dose 300 mg/kg, route oral; conditions: in vivo
Mus musculus [10] = assay: Neurotoxicity in ddY mouse assessed as reduction in locomotor activity at 10 to 100 mg/kg, po after 1 hr; assay type: toxicity, organism-based; parameters: dose 10-100 mg/kg, route oral; conditions: in vivo
Rattus norvegicus [11] = assay: Neurotoxicity in Wistar rat assessed as memory impairment at 3 to 30 mg/kg, po after 1 hr by passive avoidance test; assay type: toxicity, organism-based; parameters: dose 3-30 mg/kg, route oral; conditions: in vivo

Compound | Activity (Mus musculus [1]) | solubility [2] [µg/mL] | Kp [3] | Activity (Mus musculus [4]) | Activity (Mus musculus [5]) | Activity (Rattus norvegicus [6]) | Activity (Mus musculus [7]) | Activity (Mus musculus [8]) | Activity (Mus musculus [9]) | Activity (Mus musculus [10]) | Activity (Rattus norvegicus [11])
CN(C(=O)Cn1c(=O)oc2ccc(-c3ccc(OC(F)(F)F)cc3)cc21)c1cccnc1.Cl | Toxic | 23 | 1.3 |  |  |  |  |  |  |  | 
CN1C(=O)CN=C(c2ccccc2)c2cc(Cl)ccc21 [DIAZEPAM] |  |  |  | Toxic | Toxic | Toxic | Toxic |  |  |  | 
CN(C(=O)Cn1c(=O)oc2ccc(-c3cccnc3)cc21)c1ccc(C(F)(F)F)cc1.Cl |  |  | 1.2 |  |  |  |  | Non-toxic | Non-toxic | Non-toxic | Non-toxic
